Assay results: article PMC11406655 (Therapeutic Advances in Hematology, 2024)
Several values for one entry are separate records, joined by “and”; a condition that tells them apart may be missing. Identical values can stand only once.

Legend:
Type in all cases: in vivo, human
[1] = system: patients with relapsed and/or refractory MDS, CMML, or AML; test: Safety: adverse events, dose-limiting toxicities and deaths
Method in brief: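 Open-label, multicenter part 1 in adults with relapsed/refractory MDS, CMML or secondary AML. The 300 mg dose-expansion cohort took the test compound orally once daily with water only, at about the same time (±4 h), on every day of 28-day cycles. Deaths were split into ⩽30 days or >30 days after the last dose. The analysis covered all patients given at least one dose.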

[2] = Plasma pharmacokinetics of GSK3326595
[3] = system: symmetrical dimethylarginine (SDMA) in bone marrow biopsies; test: SDMA in bone marrow biopsies by immunohistochemistry; conditions: for Mean percentage decrease in SDMA in bone marrow biopsies: after 29 days of treatment
Method in brief: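 Adults with relapsed/refractory MDS, CMML or secondary AML took the test compound orally once daily (400 or 300 mg) with water only, every day of 28-day cycles. Bone marrow biopsies were taken predose and 29 days after treatment began, formalin-fixed and paraffin-embedded. SDMA loss was assessed by immunohistochemistry.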

Which “TEAE: AE leading to dose interruption” value ([1]; 400 mg, n = 13) does the source give for CC(=O)N1CCC(Nc2cc(C(=O)NC[C@H](O)CN3CCc4ccccc4C3)ncn2)CC1 [GSK3326595] here?
The value was 10 (77) n (%).

And the “TEAE: AE leading to dose reduction” value ([1]; 400 mg, n = 13)?
The value was 5 (38) n (%).

What about the “TEAE: AE leading to study treatment withdrawn” value ([1]; 400 mg, n = 13) of the same molecule?
The value was 4 (31) n (%).

What about the “TEAE: Anemia” value ([1]; 400 mg, n = 13) of the same molecule?
The value was 3 (23) n (%).

What about the “TEAE: Any AE” value ([1]; 400 mg, n = 13) of the same molecule?
Its value is 13 (100) n (%).

And the “TEAE: Any SAE” value ([1]; 400 mg, n = 13)?
The value was 11 (85) n (%).

And the “TEAE: Decreased appetite” value ([1]; 400 mg, n = 13)?
Its value is 5 (38) n (%).

And the “TEAE: Decreased platelet count” value ([1]; 400 mg, n = 13)?
The value was 4 (31) n (%).

And the “TEAE: Diarrhea” value ([1]; 400 mg, n = 13)?
Its value is 6 (46) n (%).

What about the “TEAE: Dysgeusia” value ([1]; 400 mg, n = 13) of the same molecule?
Its value is 3 (23) n (%).

What about the “TEAE: Dyspnea” value ([1]; 400 mg, n = 13) of the same molecule?
Its value is 5 (38) n (%).

What about the “TEAE: Fatal SAE” value ([1]; 400 mg, n = 13) of the same molecule?
The value was 9 (69%) n (%) and 9 (69) n (%).

And the “TEAE: Fatigue” value ([1]; 400 mg, n = 13)?
Its value is 7 (54) n (%).

What about the “TEAE: Nausea” value ([1]; 400 mg, n = 13) of the same molecule?
The value was 4 (31) n (%).

And the “Deaths >30 days from last dose of study treatment (number)” value ([1]; 300-mg cohort)?
Its value is 6.

What about the “Deaths ⩽30 days from last dose of study treatment (number)” value ([1]; 300-mg cohort) of the same molecule?
The value was 8.

What about the “Deaths >30 days from last dose of study treatment (number)” value ([1]; 400-mg cohort) of the same molecule?
Its value is 5.

And the “Deaths ⩽30 days from last dose of study treatment (number)” value ([1]; 400-mg cohort)?
Its value is 6.

What about the “Deaths >30 days from last dose of study treatment” value ([1]; Total, N = 30) of the same molecule?
Its value is 11 (37%) n (%).

And the “Deaths ⩽30 days from last dose of study treatment” value ([1]; Total, N = 30)?
The value was 47%.

What about the “Died (during the study)” value ([1]; Total, N = 30) of the same molecule?
The value was 25 (83%) n (%).

And the “GSK3326595-related AE: decreased platelet count” value ([1]; Total, N = 30)?
Its value is 27%.

What about the “GSK3326595-related AE: dysgeusia” value ([1]; Total, N = 30) of the same molecule?
Its value is 23%.

And the “GSK3326595-related AE: fatigue” value ([1]; Total, N = 30)?
Its value is 20%.

What about the “GSK3326595-related AE: nausea” value ([1]; Total, N = 30) of the same molecule?
The value was 20%.

And the “GSK3326595-related TEAE with maximum grade of 3 or 4: decreased neutrophil count” value ([1]; Total, N = 30)?
The value was 4 (13%) n (%).

And the “GSK3326595-related TEAE with maximum grade of 3 or 4: decreased platelet count” value ([1]; Total, N = 30)?
The value was 6 (20%) n (%).

And the “GSK3326595-related TEAE with maximum grade of 3 or 4: thrombocytopenia” value ([1]; Total, N = 30)?
Its value is 3 (10%) n (%).

And the “GSK3326595-related TEAE: AE leading to study treatment withdrawn” value ([1]; Total, N = 30)?
Its value is 2 (7) n (%).

What about the “GSK3326595-related TEAE: Anemia” value ([1]; Total, N = 30) of the same molecule?
Its value is 3 (10%) n (%) and 3 (10) n (%).

And the “GSK3326595-related TEAE: Any SAE” value ([1]; Total, N = 30)?
The value was 6 (20%) n (%) and 6 (20) n (%).

And the “GSK3326595-related TEAE: Any TEAEs” value ([1]; Total, N = 30)?
The value was 22 (73) n (%).

And the “GSK3326595-related TEAE: Any grade 3/4 TEAE” value ([1]; Total, N = 30)?
Its value is 13 (43) n (%).

And the “GSK3326595-related TEAE: Decreased appetite” value ([1]; Total, N = 30)?
The value was 4 (13%) n (%) and 4 (13) n (%).

What about the “GSK3326595-related TEAE: Decreased platelet count” value ([1]; Total, N = 30) of the same molecule?
Its value is 8 (27%) n (%) and 8 (27) n (%).

And the “GSK3326595-related TEAE: Dysgeusia” value ([1]; Total, N = 30)?
Its value is 7 (23%) n (%) and 7 (23) n (%).

What about the “GSK3326595-related TEAE: Fatal SAE” value ([1]; Total, N = 30) of the same molecule?
The value was 1 (3) n (%).

And the “GSK3326595-related TEAE: Fatigue” value ([1]; Total, N = 30)?
Its value is 6 (20%) n (%) and 6 (20) n (%).

And the “GSK3326595-related TEAE: Nausea” value ([1]; Total, N = 30)?
The value was 6 (20%) n (%) and 6 (20) n (%).

And the “GSK3326595-related TEAE: Neutrophil count decreased” value ([1]; Total, N = 30)?
Its value is 4 (13%) n (%) and 4 (13) n (%).

And the “GSK3326595-related TEAE: Thrombocytopenia” value ([1]; Total, N = 30)?
The value was 3 (10%) n (%) and 3 (10) n (%).

And the “Patients who died during the study” value ([1]; Total, N = 30)?
Its value is 83%.

And the “SAE: anemia” value ([1]; Total, N = 30)?
Its value is 3 (10%) n (%).

What about the “SAE: febrile neutropenia” value ([1]; Total, N = 30) of the same molecule?
The value was 5 (17%) n (%).

And the “SAE: pneumonia” value ([1]; Total, N = 30)?
The value was 4 (13%) n (%).

And the “SAE: sepsis” value ([1]; Total, N = 30)?
Its value is 8 (27%) n (%).

What about the “SAE: thrombocytopenia” value ([1]; Total, N = 30) of the same molecule?
Its value is 3 (10%) n (%).

What about the “TEAE with maximum grade of 3 or 4: anemia” value ([1]; Total, N = 30) of the same molecule?
Its value is 8 (27%) n (%).

And the “TEAE with maximum grade of 3 or 4: decreased neutrophil count” value ([1]; Total, N = 30)?
The value was 7 (23%) n (%).

What about the “TEAE with maximum grade of 3 or 4: decreased platelet count” value ([1]; Total, N = 30) of the same molecule?
Its value is 11 (37%) n (%).

What about the “TEAE with maximum grade of 3 or 4: dyspnea” value ([1]; Total, N = 30) of the same molecule?
Its value is 4 (13%) n (%).

And the “TEAE with maximum grade of 3 or 4: fatigue” value ([1]; Total, N = 30)?
Its value is 4 (13%) n (%).

What about the “TEAE with maximum grade of 3 or 4: febrile neutropenia” value ([1]; Total, N = 30) of the same molecule?
Its value is 6 (20%) n (%).

What about the “TEAE with maximum grade of 3 or 4: hypotension” value ([1]; Total, N = 30) of the same molecule?
The value was 4 (13%) n (%).

What about the “TEAE with maximum grade of 3 or 4: pneumonia” value ([1]; Total, N = 30) of the same molecule?
Its value is 6 (20%) n (%).

What about the “TEAE with maximum grade of 3 or 4: thrombocytopenia” value ([1]; Total, N = 30) of the same molecule?
Its value is 5 (17%) n (%).

And the “TEAE: AE leading to dose interruption” value ([1]; Total, N = 30)?
The value was 20 (67) n (%).

What about the “TEAE: AE leading to dose reduction” value ([1]; Total, N = 30) of the same molecule?
The value was 6 (20) n (%).

What about the “TEAE: AE leading to study treatment withdrawn” value ([1]; Total, N = 30) of the same molecule?
Its value is 7 (23) n (%).

What about the “TEAE: Anemia” value ([1]; Total, N = 30) of the same molecule?
Its value is 10 (33%) n (%) and 10 (33) n (%).

What about the “TEAE: Any AE” value ([1]; Total, N = 30) of the same molecule?
The value was 30 (100) n (%).

And the “TEAE: Any SAE” value ([1]; Total, N = 30)?
The value was 23 (77) n (%).

And the “TEAE: Decreased appetite” value ([1]; Total, N = 30)?
Its value is 9 (30%) n (%) and 9 (30) n (%).

What about the “TEAE: Decreased platelet count” value ([1]; Total, N = 30) of the same molecule?
Its value is 12 (40%) n (%) and 12 (40) n (%).

And the “TEAE: Diarrhea” value ([1]; Total, N = 30)?
The value was 13 (43%) n (%) and 13 (43) n (%).

And the “TEAE: Dysgeusia” value ([1]; Total, N = 30)?
Its value is 10 (33%) n (%) and 10 (33) n (%).

What about the “TEAE: Dyspnea” value ([1]; Total, N = 30) of the same molecule?
Its value is 11 (37%) n (%) and 11 (37) n (%).

And the “TEAE: Fatal SAE” value ([1]; Total, N = 30)?
Its value is 14 (47) n (%).

And the “TEAE: Fatigue” value ([1]; Total, N = 30)?
The value was 13 (43%) n (%) and 13 (43) n (%).

And the “TEAE: Nausea” value ([1]; Total, N = 30)?
The value was 9 (30%) n (%) and 9 (30) n (%).

What about the “TEAE: thrombocytopenia” value ([1]; Total, N = 30) of the same molecule?
Its value is 5 (17%) n (%).

What about the “Treatment-related SAE: decreased neutrophil count” value ([1]; Total, N = 30) of the same molecule?
Its value is 3 (10%) n (%).

What about the “Study treatment discontinued due to sepsis” value ([1]; Total, N = 30, n = 2) of the same molecule?
The value was 7%.

What about the “Dose proportionality of exposure” value ([2]; 300 and 400 mg) of the same molecule?
The value was “dose-proportional”.

What about the half-life ([2]; human, plasma, po, 400 mg) of the same molecule?
The half-life was 4 to 6 h.

And the Tmax ([2]; human, plasma, po, 400 mg, Tmax, 300 and 400 mg once daily)?
The Tmax was roughly 2 h.

What about the “Mean percentage decrease in SDMA in bone marrow biopsies” value ([3]; 300-mg cohort, 7 patients) of the same molecule?
The value was 84.63%.

What about the “Mean percentage decrease in SDMA in bone marrow biopsies” value ([3]; 400-mg cohort, 4 patients) of the same molecule?
The value was 85.75%.

What about the “Maximum observed decrease in tumor SDMA” value ([3]; day 29, 300-mg cohort) of the same molecule?
The value was 97.8%.

What about the “Maximum observed decrease in tumor SDMA” value ([3]; day 29, 400-mg cohort) of the same molecule?
The value was 100%.
